Data set [1] deals with T1, 5-hydroxytryptamine receptor 3A (Cavia porcellus, UniProt O70212).
T1 sequence (O70212 whole entry): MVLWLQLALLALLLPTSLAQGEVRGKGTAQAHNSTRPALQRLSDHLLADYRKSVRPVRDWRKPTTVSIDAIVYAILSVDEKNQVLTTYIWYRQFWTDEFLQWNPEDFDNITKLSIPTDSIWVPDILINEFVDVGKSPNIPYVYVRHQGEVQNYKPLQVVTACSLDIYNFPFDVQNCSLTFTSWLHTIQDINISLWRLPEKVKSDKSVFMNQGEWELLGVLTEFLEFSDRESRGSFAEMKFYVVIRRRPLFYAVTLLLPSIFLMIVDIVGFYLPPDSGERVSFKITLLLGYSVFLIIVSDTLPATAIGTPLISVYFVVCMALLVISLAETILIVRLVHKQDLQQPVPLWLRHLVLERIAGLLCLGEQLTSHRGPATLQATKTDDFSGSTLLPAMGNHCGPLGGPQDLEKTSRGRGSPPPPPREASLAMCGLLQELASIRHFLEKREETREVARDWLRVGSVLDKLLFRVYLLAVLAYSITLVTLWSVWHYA
Description: Antagonist activity at 5HT3 receptor in spontaneously beating guinea pig right atrium assessed as inhibition of serotonin-induced maximum response by noncompetitive binding assay. The data set is classed as tissue-based, Cardiac atrium. The essentials:
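Spontaneously beating guinea pig right atria, exposed 30 min to test compound at 10 μM, followed by cumulative 5-HT log concentration-response curves versus control. Mean ± SEM of five to seven observations.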

Data set [2] has as its target T2, 5-hydroxytryptamine receptor 3A (Rattus norvegicus, UniProt P35563).
T2 sequence (P35563 whole entry): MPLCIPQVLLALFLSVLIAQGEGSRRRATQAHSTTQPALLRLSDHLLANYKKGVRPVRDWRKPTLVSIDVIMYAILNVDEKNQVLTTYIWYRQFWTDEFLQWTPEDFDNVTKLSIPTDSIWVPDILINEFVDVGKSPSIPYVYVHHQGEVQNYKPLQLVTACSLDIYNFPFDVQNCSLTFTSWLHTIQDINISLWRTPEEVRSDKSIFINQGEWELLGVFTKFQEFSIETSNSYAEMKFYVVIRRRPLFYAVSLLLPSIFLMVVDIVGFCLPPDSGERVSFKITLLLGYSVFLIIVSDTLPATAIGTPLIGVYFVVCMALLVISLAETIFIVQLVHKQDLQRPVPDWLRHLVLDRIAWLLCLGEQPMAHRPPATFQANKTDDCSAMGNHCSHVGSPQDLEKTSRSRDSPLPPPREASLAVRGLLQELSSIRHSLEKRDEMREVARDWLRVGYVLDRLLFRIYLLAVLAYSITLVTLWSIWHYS
Description: Displacement of [3H]LY278584 from 5HT3 receptor in rat cortical homogenate. The note with it: read-out: Ki. The essentials:
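Rat cortical homogenate, competition against [3H]LY278584 binding. Ki is the concentration giving half-maximal inhibition of binding, as the mean ± S.E.M. of three determinations.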

In data set [3] the target is T1, 5-hydroxytryptamine receptor 3A. As to the kind of experiment: Agonist activity at 5HT3 receptor in voltage-stimulated guinea pig left atrium assessed as positive inotropic potency. The data set is classed as functional, tissue-based, Cardiac atrium.
The target in data set [4] is 5-hydroxytryptamine receptor 4 (Cavia porcellus, UniProt O70528). As to the kind of experiment: Displacement of [3H]GR-113808 from 5HT4 receptor in guinea pig striatum. A general note: Displacement assays read how much labelled ligand stays bound in the presence of the test substance.
Chain of 5-hydroxytryptamine receptor 4 (O70528 whole entry): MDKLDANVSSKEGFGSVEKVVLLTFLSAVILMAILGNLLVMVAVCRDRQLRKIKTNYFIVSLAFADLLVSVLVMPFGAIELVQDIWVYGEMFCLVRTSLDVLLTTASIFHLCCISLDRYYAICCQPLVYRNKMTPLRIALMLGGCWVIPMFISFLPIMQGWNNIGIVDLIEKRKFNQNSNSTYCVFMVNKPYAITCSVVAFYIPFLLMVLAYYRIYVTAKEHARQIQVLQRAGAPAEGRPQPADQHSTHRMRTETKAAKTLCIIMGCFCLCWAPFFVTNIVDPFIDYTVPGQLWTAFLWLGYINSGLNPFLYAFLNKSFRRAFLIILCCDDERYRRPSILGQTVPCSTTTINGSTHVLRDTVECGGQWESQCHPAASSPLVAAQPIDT
For data set [5], the system named is Rattus norvegicus. Description: Plasma concentration in rat at 0.25 mg/kg, iv. The data set is classed as ADME, organism-based. More on the design: dose 0.25 mg/kg, route intravenous. The settings on record: in vivo. The essentials:
(§1)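 Rats dosed iv at 0.25–1 mg/kg and sacrificed 30 min after injection. Mean ± SEM of three animals. Brain/plasma ratio assumes 1 g tissue equals 1 mL water.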

The nature of data set [6]: Ratio of drug level from brain to plasma in rat at 1 mg/kg, iv. The data set is classed as ADME, organism-based. More on the design: dose 1 mg/kg, route intravenous. A digest of the protocol:
(§2)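 Rats given a single iv injection (0.25–1 mg/kg) and killed 30 min afterwards. Brain/plasma ratio calculated assuming 1 g tissue equals 1 mL water. Three animals per dose, mean ± SEM.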

Data set [7] relates to Rattus norvegicus. Description: Agonist activity at 5HT3 receptor in iv dosed Sprague-Dawley rat assessed as induction of bradycardia measured after 5 to 30 mins post-treatment by von Bezold-Jarisch reflex test. The data set is classed as functional. A digest of the protocol: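 Urethane-anesthetized rats, compound given iv. Agonism was scored as the compound itself evoking the von Bezold-Jarisch reflex (bradycardia). Antagonism was tested by giving the compound iv 5, 15 or 30 min before phenylbiguanide (PBG) and scoring the reduction of PBG-evoked bradycardia. ED50 is the dose giving half of the maximal bradycardia evoked by the same compound.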

Data set [8] concerns Brain. Description: Drug level in rat brain at 0.5 mg/kg, iv. The settings on record: in vivo. More on the design: dose 0.5 mg/kg, route intravenous. The data set is classed as ADME, organism-based. The essentials: as §1
The target of data set [9] is T1, 5-hydroxytryptamine receptor 3A. Description: Intrinsic activity at 5HT3 receptor in spontaneously beating guinea pig right atrium assessed as positive chronotropic potency relative to serotonin.
The target in data set [10] is D(2) dopamine receptor (Rattus norvegicus, UniProt P61169). Description: Displacement of [3H]spiperone from dopamine D2 receptor in rat striatum.
Chain of D(2) dopamine receptor (P61169 whole entry): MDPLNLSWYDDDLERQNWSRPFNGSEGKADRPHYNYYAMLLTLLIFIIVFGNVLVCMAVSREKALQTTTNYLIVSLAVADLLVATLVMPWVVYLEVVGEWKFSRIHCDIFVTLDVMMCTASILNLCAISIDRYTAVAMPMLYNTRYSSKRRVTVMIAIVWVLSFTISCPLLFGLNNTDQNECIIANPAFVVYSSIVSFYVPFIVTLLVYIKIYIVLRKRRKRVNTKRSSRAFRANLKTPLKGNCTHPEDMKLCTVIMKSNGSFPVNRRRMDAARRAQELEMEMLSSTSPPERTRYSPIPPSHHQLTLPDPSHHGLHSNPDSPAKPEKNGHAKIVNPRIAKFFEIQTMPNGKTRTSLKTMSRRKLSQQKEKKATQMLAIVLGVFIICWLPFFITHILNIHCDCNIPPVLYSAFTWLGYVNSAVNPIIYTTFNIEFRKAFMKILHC
Data set [11] has as its target D(1A) dopamine receptor (Rattus norvegicus, UniProt P18901). As to the kind of experiment: Displacement of [3H]SCH-23390 from dopamine D1 receptor in rat striatum.
The target of data set [12] is T3, 5-hydroxytryptamine receptor 1A (Rattus norvegicus, UniProt P19327).
T3 sequence (P19327 whole entry): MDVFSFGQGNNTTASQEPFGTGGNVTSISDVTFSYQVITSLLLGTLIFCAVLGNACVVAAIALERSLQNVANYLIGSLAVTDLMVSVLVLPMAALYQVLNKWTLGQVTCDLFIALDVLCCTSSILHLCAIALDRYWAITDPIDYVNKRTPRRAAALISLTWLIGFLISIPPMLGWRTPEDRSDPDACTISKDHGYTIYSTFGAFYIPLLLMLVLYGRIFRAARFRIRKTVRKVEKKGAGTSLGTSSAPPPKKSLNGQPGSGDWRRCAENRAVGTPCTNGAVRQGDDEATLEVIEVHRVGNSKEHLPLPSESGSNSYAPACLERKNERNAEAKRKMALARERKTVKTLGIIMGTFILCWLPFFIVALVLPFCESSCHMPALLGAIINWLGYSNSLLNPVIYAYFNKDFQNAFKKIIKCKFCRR
As to the kind of experiment: Displacement of [3H]8-OHDPAT from 5HT1A receptor in rat hippocampus. The data set is classed as tissue-based.

The target of data set [13] is 5-hydroxytryptamine receptor 2A (Rattus norvegicus, UniProt P14842). Description: Displacement of [3H]ketanserin from 5HT2A receptor in rat cortex.
Chain of 5-hydroxytryptamine receptor 2A (P14842 whole entry): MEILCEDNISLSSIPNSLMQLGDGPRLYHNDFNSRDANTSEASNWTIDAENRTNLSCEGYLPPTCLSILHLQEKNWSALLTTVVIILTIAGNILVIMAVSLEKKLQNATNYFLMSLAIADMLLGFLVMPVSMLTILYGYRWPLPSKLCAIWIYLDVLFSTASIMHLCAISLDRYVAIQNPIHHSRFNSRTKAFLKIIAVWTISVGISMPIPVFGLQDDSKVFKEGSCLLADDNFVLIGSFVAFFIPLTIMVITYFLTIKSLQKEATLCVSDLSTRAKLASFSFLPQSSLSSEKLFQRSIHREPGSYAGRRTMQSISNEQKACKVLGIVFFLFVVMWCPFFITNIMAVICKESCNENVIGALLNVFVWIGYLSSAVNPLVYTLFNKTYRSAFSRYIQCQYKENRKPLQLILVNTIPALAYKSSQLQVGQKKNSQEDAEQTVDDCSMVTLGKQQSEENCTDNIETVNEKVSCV
Data set [14] relates to Brain. Description: Drug level in rat brain at 1 mg/kg, iv. The data set is classed as ADME, organism-based. More on the design: dose 1 mg/kg, route intravenous. The note with it: read-out: Drug uptake, in vivo. The essentials:
as §1

Data set [15] can be described thus: Ratio of drug level from brain to plasma in rat at 0.5 mg/kg, iv. The format is ADME, organism-based. More on the design: dose 0.5 mg/kg, route intravenous. A digest of the protocol: as §2
Data set [16] addresses T4, Alpha-2A adrenergic receptor (Rattus norvegicus, UniProt P22909).
T4 sequence (P22909 whole entry): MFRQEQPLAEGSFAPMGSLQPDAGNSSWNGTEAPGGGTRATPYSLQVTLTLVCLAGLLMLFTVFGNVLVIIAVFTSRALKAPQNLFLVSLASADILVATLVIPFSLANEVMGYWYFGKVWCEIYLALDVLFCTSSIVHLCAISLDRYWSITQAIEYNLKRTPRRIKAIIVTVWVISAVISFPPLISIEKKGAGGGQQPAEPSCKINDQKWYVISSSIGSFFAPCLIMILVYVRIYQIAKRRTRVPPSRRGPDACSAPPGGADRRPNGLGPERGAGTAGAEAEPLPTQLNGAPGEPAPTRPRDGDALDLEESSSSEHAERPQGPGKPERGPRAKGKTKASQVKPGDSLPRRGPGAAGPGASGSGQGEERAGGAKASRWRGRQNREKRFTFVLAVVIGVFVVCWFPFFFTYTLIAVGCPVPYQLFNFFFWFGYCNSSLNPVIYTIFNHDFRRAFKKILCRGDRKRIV
As to the kind of experiment: Displacement of [3H]RX821002 from adrenergic alpha2 receptor in rat cortex.

The values below come from ChEMBL document CHEMBL1154626, “Novel, potent, and selective quinoxaline-based 5-HT(3) receptor ligands. 1. Further structure-activity relationships and pharmacological characterization” (J Med Chem, 2009).

A word on the IC50: it is the concentration at which inhibition is half-maximal. What is called Ki is a measure of affinity in units of concentration, obtained from inhibition or displacement. By EC50 is commonly meant the concentration that produces a half-maximal response. What is called Kp is the ratio of the level in a tissue or fluid to that in plasma or blood. The ED50 is the dose at which the effect has come halfway, by size or by number of responders.

Chain of D(1A) dopamine receptor (P18901 whole entry): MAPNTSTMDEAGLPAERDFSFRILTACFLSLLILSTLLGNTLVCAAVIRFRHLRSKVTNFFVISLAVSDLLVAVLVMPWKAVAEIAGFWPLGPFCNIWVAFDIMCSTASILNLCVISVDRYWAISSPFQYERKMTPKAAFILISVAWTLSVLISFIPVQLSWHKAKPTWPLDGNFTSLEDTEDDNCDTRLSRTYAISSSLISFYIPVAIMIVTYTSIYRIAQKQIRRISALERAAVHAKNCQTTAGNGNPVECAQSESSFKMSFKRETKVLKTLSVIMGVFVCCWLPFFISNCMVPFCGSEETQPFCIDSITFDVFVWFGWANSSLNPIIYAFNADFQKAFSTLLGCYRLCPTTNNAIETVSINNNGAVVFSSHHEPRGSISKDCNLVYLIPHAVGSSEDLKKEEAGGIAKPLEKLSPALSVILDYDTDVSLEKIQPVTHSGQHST

For the compound `c1ccc(CN2CCN(c3nc4ncccc4n4cccc34)CC2)cc1`, the IC50 entry in data set [1] is listed as “Not Active”. The Ki in data set [2] is 0.0022 µM. For the same compound, the EC50 result in [3] is given as “Not Active”.
`c1ccc2nc(N3CCNCC3)ccc2c1` [QUIPAZINE] registered a Ki in [4] above 10 µM.
Take `O=C(O)CN1CCN(c2nc3cc(F)ccc3n3cccc23)CC1`: the IC50 in data set [1] (read-out: IC50) amounted to 1.88 µM. Also, the concentration in [5] came to 540 nM. Also, the Kp in data set [6] amounted to 0.03. The ED50 in data set [7] amounted to 0.036 mg/kg. Besides, the Drug uptake entry in [8] (BLD = below limit of detection) is listed as “BLD”.
In the case of `CN1CCN(c2nc3ncccc3n3cccc23)CC1`, the Ki in data set [2] came to 0.0024 µM. Besides, the EC50 in [9] amounted to 0.34 µM.
In the case of `Fc1ccc2c(c1)nc(N1CCN(Cc3cnc[nH]3)CC1)c1cccn12`, the IC50 in data set [1] (read-out: IC50) was determined as 0.27 µM. Further, the Cp result in data set [5] (BLD = below limit of detection) is on record as “BLD”. Moreover, the Ki in [10] is above 10 µM; in [4], above 10 µM; in data set [2], 0.00068 µM; in data set [11] it was above 10 µM; in [12], above 10 µM; in [13], above 10 µM. The Ki in data set [16] is above 10 µM. Moreover, the figures for the Kp in data set [6] and in data set [15] were 1 and 1.3, respectively. Besides, the concentration in [14] stood at 210 nM; in data set [8] (read-out: Drug uptake), 90 nM.
